From ChEMBL document CHEMBL1135597, “A thymidine phosphorylase-stable analogue of BVDU with significant antiviral activity” (J Med Chem, 2002)
Values after ≈ are worked out from the molar mass of the structure shown.

Key:
E6SM = test: […] in E6SM cell cultures of human embryonic skin-muscle; format: functional
Human alphaherpesvirus 1 [1] = test: Inhibitory activity against HSV-1 (McIntyre) replication in E6SM cell cultures of human embryonic skin-muscle; format: functional, organism-based; settings: Human alphaherpesvirus 1, E6SM
In short: (§1)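 Confluent human embryonic skin-muscle (E6SM) cell cultures were infected with 100 CCID50 of virus. After 1 h adsorption, residual virus was removed and cultures were incubated with test compound at varying concentrations […]. Cytopathicity was scored once complete in infected control cultures. EC50 is the concentration that inhibits virus-induced cytopathicity by 50%.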

[2] = Inhibitory activity against HSV-1 (KOS) replication in E6SM cell cultures of human embryonic skin-muscle; format: functional, cell-based; settings: Human alphaherpesvirus 1, E6SM; in short: as §1
[3] = Inhibitory activity against TK-deficient HSV-1 (KOS) replication in E6SM cell cultures of human embryonic skin-muscle; format: functional, cell-based; settings: Human alphaherpesvirus 1, E6SM; in short: as §1
Human alphaherpesvirus 1 [4] = test: Inhibitory activity against HSV-1 (F) replication in E6SM cell cultures of human embryonic skin-muscle; format: functional, organism-based; settings: Human alphaherpesvirus 1, E6SM; in short: as §1
Vaccinia virus = test: Inhibitory activity against vaccinia virus (VV) replication in E6SM cell cultures of human embryonic skin-muscle; format: functional, organism-based; settings: Orthopoxvirus vaccinia; in short: as §1
[5] = system: Vesicular stomatitis virus; test: Inhibitory activity against vesicular stomatitis virus (VSV) replication in E6SM cell cultures of human embryonic skin-muscle; format: functional, organism-based; in short: as §1

Row | Structure (SMILES) | MCC (E6SM) [µg/mL] | EC50 (Human alphaherpesvirus 1 [1]) [µg/mL] | EC50 [2] [µg/mL] | EC50 [3] [µg/mL] | EC50 (Human alphaherpesvirus 1 [4]) [µg/mL] | EC50 (Vaccinia virus) [µg/mL] | EC50 [5] [µg/mL]
1 | NC(=O)c1ncn([C@@H]2O[C@H](CO)[C@@H](O)[C@H]2O)n1 [RIBAVIRIN] | > 400 | 240 (≈ 983 µM) | 48 (≈ 197 µM) | 240 (≈ 983 µM) | 48 (≈ 197 µM) | 240 (≈ 983 µM) | > 400
2 | O=c1[nH]c(=O)n([C@@H]2CO[C@H](CO)C2)cc1/C=C/Br | > 400 | 9.6 (≈ 30.3 µM) | 2.6 (≈ 8.2 µM) | > 400 | 1.9 (≈ 5.99 µM) | > 400 | > 400
3 | Nc1nc2c(ncn2COC(CO)CO)c(=O)[nH]1 [GANCICLOVIR] | > 100 | 0.019 (≈ 0.0744 µM) | 0.019 (≈ 0.0744 µM) | 2.4 (≈ 9.4 µM) | 0.019 (≈ 0.0744 µM) | > 100 | > 100
4 | O=c1[nH]c(=O)n([C@H]2C[C@H](O)[C@@H](CO)O2)cc1/C=C/Br [BRIVUDINE] | > 400 | 0.026 (≈ 0.078 µM) | 0.026 (≈ 0.078 µM) | 240 (≈ 720 µM) | 0.026 (≈ 0.078 µM) | 1.9 (≈ 5.7 µM) | > 400
5 | Nc1nc2c(ncn2COCCO)c(=O)[nH]1 [ACYCLOVIR] | > 400 | 0.077 (≈ 0.342 µM) | 0.077 (≈ 0.342 µM) | 48 (≈ 213 µM) | 0.077 (≈ 0.342 µM) | > 400 | > 400
